# Assay outcomes deposited in PubChem by Broad Institute.
# SIRT5 block: blocks human SIRT5 desuccinylation of peptide; AID 652115; inhibition, % at 15 µM; Q9NXA8; Purified SirT5, succinyl-peptide AMC, trypsin-coupled fluorescence; 1.1% of 330,000 active; in the data active = inhibition above about 15%; inconclusive = no clear call, values can overlap the other calls
# DENV2 CPE: protects cells from dengue virus 2 cytopathic effect; DENV2-infected cells, cytopathic effect rescue, plate reader; AID 651640; CPE inhibition, % at 9.99 µM; 1.7% of 350,000 active; in the data active = CPE inhibition above about 20%, passing the limit was not always enough; inconclusive = no clear call, values can overlap the other calls; tested in BHK-21 cells;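 also: 0% = median of neutral control wells and 100% = median of positive control wells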
# CAL PDZ FP-1: inhibitors of human CAL PDZ peptide binding. AID 602252. purified CAL PDZ, TMR-peptide fluorescence polarization, 1 h. 0.92% of 300,000 active. inhibition, % at 24.9 µM;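 active = mean inhibition of at least 30% with at least half of replicates also reaching 30%; inconclusive = no clear call, values can overlap the other calls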;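 also: 0% = DMSO neutral control and 100% = excess unlabeled competitor peptide PRC23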
# CAL PDZ FP-2: blocks peptide binding to human CAL PDZ domain. Q9HD26. purified CAL PDZ, TMR-peptide fluorescence polarization, 1 h. inhibition, % at 20 µM. 0.02% of 330,000 active. AID 504414;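 active = highest replicate inhibition of at least 40%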;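 also: plate controls were DMSO neutral control wells for no effect and unlabeled competitor peptide control wells for full effect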
#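 System: purified tagged CAL PDZ domain construct (CerCALP). Schedule: 1 h incubation at room temperature before polarization reading. Medium: 25 mM sodium phosphate pH 7.4, 150 mM NaCl, TCEP, IgG, Thesit. Read-out: percent inhibition from loss of millipolarization. Measured by: FP readout, S and P plane fluorescence. Probe or stimulus: fluorescent TMR peptide probe.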
# ERAP1 inh: blocks human ERAP1 aminopeptidase activity; Q9NZ08; recombinant ERAP1, Leu-AMC fluorescence, 60 min; inhibition, % at 10.7 µM; 0.15% of 340,000 active; AID 652197;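 active = mean replicate inhibition of at least 30%, or all replicates individually reaching that 30% level; inactive = mean below 30% and not every replicate reaching it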;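 also: 0% = neutral control wells and 100% = L-leucinethiol positive control wells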
# Target sequence (Q9NZ08 whole entry, looked up): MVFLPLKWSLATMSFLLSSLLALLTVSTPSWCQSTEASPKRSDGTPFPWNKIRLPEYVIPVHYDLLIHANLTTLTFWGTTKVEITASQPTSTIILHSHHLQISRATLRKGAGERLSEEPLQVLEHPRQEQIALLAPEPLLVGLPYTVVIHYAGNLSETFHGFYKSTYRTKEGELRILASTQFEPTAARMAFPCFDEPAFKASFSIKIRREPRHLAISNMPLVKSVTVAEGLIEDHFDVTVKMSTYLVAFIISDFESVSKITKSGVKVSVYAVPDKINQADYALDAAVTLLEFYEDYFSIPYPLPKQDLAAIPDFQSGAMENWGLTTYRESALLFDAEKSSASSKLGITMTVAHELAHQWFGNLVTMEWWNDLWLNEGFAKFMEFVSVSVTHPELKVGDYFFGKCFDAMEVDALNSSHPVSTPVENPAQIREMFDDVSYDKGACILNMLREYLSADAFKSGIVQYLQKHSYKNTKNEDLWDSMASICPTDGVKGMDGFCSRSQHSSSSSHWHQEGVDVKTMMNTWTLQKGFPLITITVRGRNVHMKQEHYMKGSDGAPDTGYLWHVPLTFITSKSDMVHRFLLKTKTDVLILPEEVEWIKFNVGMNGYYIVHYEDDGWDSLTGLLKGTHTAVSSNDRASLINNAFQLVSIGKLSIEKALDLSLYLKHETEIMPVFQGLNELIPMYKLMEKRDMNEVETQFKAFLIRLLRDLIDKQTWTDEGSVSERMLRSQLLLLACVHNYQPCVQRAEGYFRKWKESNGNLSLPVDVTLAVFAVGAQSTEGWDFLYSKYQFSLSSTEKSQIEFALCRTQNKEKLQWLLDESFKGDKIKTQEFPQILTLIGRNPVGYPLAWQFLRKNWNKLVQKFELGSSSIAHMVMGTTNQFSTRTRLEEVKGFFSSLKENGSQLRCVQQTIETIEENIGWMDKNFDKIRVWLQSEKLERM
# S100A4 inh HTS: S100A4-myosin IIA interaction inhibition; P26447; 0.14% of 360,000 active; inhibition, % at 10.7 µM; S100A4/TAMRA-MyoIIA peptide fluorescence polarization; AID 652163;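 active = mean inhibition of at least 70% across replicates, with every replicate also reaching that level; inconclusive = mean inhibition reaches 70% but some replicates fall short; inactive = mean inhibition below 70%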
#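 Assay system: human S100A4 monomer with TAMRA-labelled myosin IIA peptide / Buffer or medium: Calcium-containing HEPES buffer, pH 7.2 / Reagent: TAMRA-labelled myosin IIA heavy-chain peptide probe, 5 nM / Compound: one dose per compound / Timing: polarization read 5 min after assay mix addition, stable 5–60 min / Benchmarks: neutral control DMSO, positive control TFP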
# The depositor's hits bear a star; ? = inconclusive; / = no result shown. Rows were chosen to be rich in hits. Some 2.9% of all compounds tested hit in one or more screens of this group.
SMILES,SIRT5 block,DENV2 CPE,CAL PDZ FP-1,CAL PDZ FP-2,ERAP1 inh,S100A4 inh HTS
CC(C)C[C@@H](CO)N1CCN(Cc2ccccc2)CCC1=O,/,/,1,0,/,/
CCOc1ncccc1C(=O)OCC(=O)N(CC(C)C)C1CCS(=O)(=O)C1 (centres undefined),2,-4,57*,0,-1,2
CN1c2ccc(-c3cccc(F)c3)cc2[C@H]2[C@H](CCN2C(=O)C2CC2)[C@@H]1CO,-3,-3,/,/,2,-46
CN(C)C(=O)[C@H]1[C@H](CO)[C@H]2Cn3c(ccc(-c4cncnc4)c3=O)[C@H]2N1Cc1ccccc1F,6,13,/,/,-3,3
COc1ccc(NC(=O)N(C)C[C@@H]2Oc3cc(C#CCC(C)C)ccc3S(=O)(=O)N([C@H](C)CO)C[C@H]2C)cc1,25*,-6,/,/,/,-1
O=S1(=O)CC(N2CCN(CCO)CC2)CN1Cc1cn(Cc2cccc(C(F)(F)F)c2)nn1 (centres undefined),23*,1,/,/,/,7
O=c1[nH]c(=S)n2c(c1-c1ccccc1)OC(CBr)C2 (centres undefined),-1,?,/,/,2,14
CN1c2ccc(-c3ccccc3F)cc2[C@@H]2[C@@H](CCN2C(=O)Nc2cc(F)ccc2F)[C@@H]1CO,/,42*,/,/,/,/
Cc1ccc(-c2ccc(C3[C@H]4CNC[C@@H]3N4C(=O)NC(C)C)cc2)cc1 (some centres undefined),2,-10,/,/,2,-16
CO[C@@H]1CN(C)C(=O)c2cc(NC(=O)C3CCC3)ccc2OC[C@H](C)N(C(=O)CN(C)C)C[C@H]1C,-3,-5,/,/,1,6
COc1ccc(C(CNC(=O)c2cccc(S(=O)(=O)N3CCCCC3)c2)N2CCCC2)cc1 (centres undefined),24*,17,5,0,2,4
CCc1c(C2CC2)ncn1Cc1cccc(-c2ccccc2)c1,0,20*,/,/,16,-1
Cn1cnc(S(=O)(=O)N2CCCCN3[C@H](C2)[C@@H](c2ccc(-c4ccccc4)cc2)[C@@H]3CO)c1,0,6,/,/,-1,-3
COc1ccc(NC(=O)Nc2ccc3c(c2)C(=O)N([C@@H](C)CO)C[C@H](C)[C@@H](CN(C)S(=O)(=O)c2ccccc2)OCCCC[C@@H](C)O3)cc1,8,8,/,/,3,8
CCCc1nc(SCC(=O)Nc2nc3c(s2)CCCC3)c2ccccc2n1,16*,-5,-3,-3,-2,4
CCCCCCc1c(C)c2ccc(OCC(=O)N[C@@H](Cc3ccccc3)C(=O)O)cc2oc1=O,/,?,-2,-1,32*,-6
COc1ccc(S(=O)(=O)N(C)C[C@@H]2OCCCC[C@@H](C)Oc3ccc(NS(=O)(=O)c4ccc(F)cc4)cc3C(=O)N([C@H](C)CO)C[C@@H]2C)cc1,13,6,/,/,-4,-4
CN(C)C(=O)c1cccc(-c2ccc3c(c2)[C@@H]2[C@@H](CCN2C(=O)c2ccccc2)[C@H](CO)N3C)c1,8,9,/,/,0,11
COc1ccc2c3c([nH]c2c1)[C@H](CO)N(C(=O)Nc1ccc(F)cc1)CC31CCN(C(=O)Nc2ccc3c(c2)OCO3)CC1,-2,61*,/,/,1,7
COc1cccc(S(=O)(=O)N2C[C@@H](O)COC[C@@H]3O[C@@H](CC(=O)N4CCN(C)CC4)CC[C@H]32)c1,-2,-14,/,/,2,-6
C=CCn1c(SC2CCOC2=O)nc2sc(C)c(C)c2c1=O (centres undefined),/,/,49*,/,/,/
C[C@H](CO)N1C[C@H](C)[C@@H](CN(C)C(=O)Cc2ccccc2)OCc2ccccc2-c2c(n(C)c3ccccc23)C1=O,18*,?,/,/,-2,-4
O=C(C[C@H]1C=C[C@@H](NS(=O)(=O)c2ccccc2)[C@@H](CO)O1)NCc1ccncn1,-6,-1,/,/,0,7
CCN(C(=O)CCCCC(=O)N(CC)c1ccccc1)c1ccccc1,-3,0,/,-1,4,-1
CC(C)NC(=O)Nc1ccc2c(c1)C(=O)N([C@H](C)CO)C[C@H](C)[C@H](CN(C)Cc1ccc(C(=O)O)cc1)OCCCC[C@H](C)O2,1,5,/,/,-2,2
SMILES,SIRT5 block,DENV2 CPE,CAL PDZ FP-1,CAL PDZ FP-2,ERAP1 inh,S100A4 inh HTS
C[C@H](CO)N1C[C@H](C)[C@H](CN(C)S(=O)(=O)c2cccs2)OCc2ccccc2-c2ccccc2C1=O,6,-3,/,/,3,10
C[C@@H]1CN([C@H](C)CO)C(=O)Cc2cc(NC(=O)CCCN(C)C)ccc2O[C@@H]1CN(C)CC1CCCCC1,-1,-6,/,/,13,5
COc1ccccc1NC(=O)CN1CCOCC1,-2,75*,-4,-2,-1,1
C[C@H](CO)N1C[C@H](C)[C@H](CN(C)C(=O)Nc2ccc3c(c2)OCO3)Oc2cc(C#Cc3cccnc3)ccc2S1(=O)=O,3,-5,/,/,-8,6
O=C(NC1CCCCC1)[C@H]1[C@H](CO)[C@H]2Cn3c(cccc3=O)[C@H]2N1C(=O)CC1CC1,8,4,/,/,7,102*
CCNC(=O)C1CCCN(C(=O)c2ccc(OC)c(OC)c2)CC1 (centres undefined),17*,7,/,/,4,3
COc1ccc2c3c([nH]c2c1)[C@@H](CO)N(C(=O)Nc1ccc(F)cc1)CC31CCN(C(=O)Nc2ccc3c(c2)OCO3)CC1,2,6,/,/,2,16
O=C(NC(c1ccccc1)c1ccccc1)c1ccccc1,/,-3,-5,-2,0,-3
Cc1c(NS(=O)(=O)c2ccc(S(=O)(=O)c3ccccc3)s2)c(=O)n(-c2ccccc2)n1C,-3,14,50*,0,/,-12
O=C(NCc1ccccc1)c1ccccc1,0,20*,4,0,-4,-1
CN(C)S(=O)(=O)c1ccc(C(=O)NCc2nnc(SCC(=O)N3CCCCCC3)o2)cc1,4,3,8,-2,2,-1
C[C@H](CO)N1C[C@H](C)[C@H](CN(C)C(=O)Nc2cccc3ccccc23)OCCCC[C@H](C)Oc2ccc(NS(=O)(=O)c3cn(C)cn3)cc2C1=O,/,103*,/,/,/,/
COc1ccc(/C=C2/C(=O)N(c3nc4ccccc4s3)N=C2CSc2ccc(Cl)cc2)cc1,18*,-6,-1,-2,3,-11
C[C@@H]1CN([C@@H](C)CO)C(=O)c2cc(NC(=O)Cc3cn(C)c4ccccc34)ccc2O[C@@H]1CN(C)Cc1ccc(Oc2ccccc2)cc1,19*,?,/,/,-1,10
COc1ccc(S(=O)(=O)N(C)C[C@@H]2OCCCC[C@H](C)Oc3ccc(NS(=O)(=O)c4ccc(Cl)cc4)cc3C(=O)N([C@@H](C)CO)C[C@H]2C)cc1,21*,-5,/,/,2,-23
CCN(CC)C(=O)C1=C(C)N(CCCN2CCCC2=O)C(=O)C(CC(=O)NCC2CCCCC2)C1 (centres undefined),-9,74*,/,/,10,3
C[C@H]1O[C@@H](n2cc(F)c(=O)[nH]c2=O)[C@H](O)[C@@H]1O,-1,7,-2,-1,1,-6
C[C@H]1CN=C(Nc2ccccc2)N1CCC1CCCCC1,22*,-5,-2,0,-2,-5
Cc1ccc(S(=O)(=O)N(C)C[C@@H]2Oc3ncc(C#Cc4ccccc4)cc3C(=O)N([C@H](C)CO)C[C@@H]2C)cc1,16*,-2,/,/,-1,6
